# PMC5835461 (Journal of Diabetes Investigation, 2017)
# Columns and labels:
# [1] = test system: Japanese patients with type 1 diabetes; assay: Safety assessments; assay type: in vivo, human; conditions: Japanese T1D patients; 0.2 U/kg single s.c. dose
# In short: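 Monitored through screening, two single 0.2 U/kg subcutaneous dosing visits and follow-up 7–21 days after second dose. Covered adverse events, injection site reactions, hypoglycemia, safety laboratory parameters, vital signs, physical examination and ECG. Hypoglycemia counted as confirmed if severe (third-party assistance) or plasma glucose <3.1 mmol/L. Summary statistics covered all patients receiving at least one dose.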
# [2] = Pharmacokinetics: free serum IAsp concentration; assay type: in vivo, human (Japanese patients with type 1 diabetes); conditions: Japanese T1D patients; 0.2 U/kg single s.c. dose; least squares mean
# In short: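 Randomized, double-blind crossover with 3–12 days between dosing visits. After an overnight fast, patients received 0.2 U/kg subcutaneously into the lower abdominal wall. A euglycemic clamp held BG at 5.5 mmol/L, with sampling from 10 min pre-dose to 12 h post-dose. Free serum IAsp (PEG-precipitated) was measured by validated ELISA (LLOQ 10 pmol/L). Times were taken from raw individual profiles and analysed by linear mixed model.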
substance,measurement,setting,value
insulin aspart [IAsp],Confirmed hypoglycemic episodes or injection site reactions,[1],No confirmed hypoglycemic episodes or injection site reactions
same,Serious adverse events,[1],no serious adverse events
same,Tolerability,[1],well tolerated
same,t Early 50% Cmax,[2],29.3 min
same,t max,[2],1.14 h
